Results from ChEMBL document CHEMBL4390639, “Design, Synthesis, and Biological Evaluation of Novel Allosteric Protein Disulfide Isomerase Inhibitors” (J Med Chem, 2019).
The source made the active and inactive calls. No cut-off for these calls is given here.

Tests used:
U-87 MG [1] = test: Inhibition of colony formation in human U87MG cells assessed as combination index at 1 to 30 uM measured after 24 hrs in presence of arsenic trioxide by crystal violet staining based assay; format: functional, U-87MG ATCC
[2] = target: T1, Protein disulfide-isomerase (Homo sapiens, UniProt P07237); test: Inhibition of recombinant human N-terminal His-tagged PDI expressed in Escherichia coli BL21 (DE3) pLysS assessed as reduction in enzyme-mediated bovine insulin aggregation
Target sequence in this assay (P07237 whole entry): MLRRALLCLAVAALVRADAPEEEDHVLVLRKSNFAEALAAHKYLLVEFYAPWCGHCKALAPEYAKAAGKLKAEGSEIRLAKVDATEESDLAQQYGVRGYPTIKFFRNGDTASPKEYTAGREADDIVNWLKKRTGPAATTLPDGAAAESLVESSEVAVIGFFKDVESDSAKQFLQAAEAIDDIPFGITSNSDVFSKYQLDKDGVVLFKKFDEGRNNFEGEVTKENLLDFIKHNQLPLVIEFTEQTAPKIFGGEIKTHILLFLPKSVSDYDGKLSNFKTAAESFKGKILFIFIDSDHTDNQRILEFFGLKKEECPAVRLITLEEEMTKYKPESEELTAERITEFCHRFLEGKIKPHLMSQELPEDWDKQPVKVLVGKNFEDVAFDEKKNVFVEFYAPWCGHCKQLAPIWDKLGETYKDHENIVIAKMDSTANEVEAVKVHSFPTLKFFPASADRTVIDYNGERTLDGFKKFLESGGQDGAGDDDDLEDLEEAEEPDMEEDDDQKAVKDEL

[3] = Cytotoxicity against human NU04 cells assessed as inhibition of cell growth measured after 72 hrs by MTT assay; format: functional, cell-based
Summary of the method: (§1)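 A172 and NU04 cells were seeded at 4000 cells/well and U87MG at 5000 cells/well, incubated overnight at 37 °C, 5% CO2, then exposed to compound or vehicle for 72 h. MTT (3 mg/mL) was added for 4 h, formazan was dissolved in DMSO, and absorbance was read at 570 nm. IC50 came from nonlinear regression; mean ± SD of at least three experiments.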

U-87 MG [4] = test: Cytotoxicity against human U87MG cells assessed as inhibition of cell proliferation at <IC50 treated for 24 hrs, measured after 10 days by colony formation assay relative to control
A 172 [5] = test: Cytotoxicity against human A172 cells assessed as inhibition of cell growth measured after 72 hrs by MTT assay; format: functional, cell-based; summary of the method: as §1
U-87 MG [6] = test: Cytotoxicity against human U87MG cells assessed as inhibition of cell growth measured after 72 hrs by MTT assay; format: functional, cell-based, U-87MG ATCC; summary of the method: as §1
[7] = target: Eukaryotic translation initiation factor 2 subunit 1 (Homo sapiens) (UniProt P05198); test: Induction of EIF2alpha phosphorylation in human A172 cells at 1 uM measured after 2 hrs by Western blot analysis; format: cell-based
Chain of Eukaryotic translation initiation factor 2 subunit 1 (Homo sapiens) (P05198 whole entry): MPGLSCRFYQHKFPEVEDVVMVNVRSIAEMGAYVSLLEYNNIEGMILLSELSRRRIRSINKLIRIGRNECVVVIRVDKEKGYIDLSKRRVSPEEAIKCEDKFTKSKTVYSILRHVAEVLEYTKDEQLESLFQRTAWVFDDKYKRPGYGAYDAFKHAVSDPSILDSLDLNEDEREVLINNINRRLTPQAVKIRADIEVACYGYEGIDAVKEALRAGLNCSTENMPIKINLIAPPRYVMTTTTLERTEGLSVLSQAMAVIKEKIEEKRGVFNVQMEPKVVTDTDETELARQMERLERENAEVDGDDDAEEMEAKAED

U-87 MG [8] = test: Inhibition of colony formation in human U87MG cells […] by crystal violet staining based assay; format: functional, cell-based; details: U-87MG ATCC
Summary of the method: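 Clonogenicity: U87MG cells seeded at 200 cells/well, left overnight, treated 24 h, then medium replaced and cells grown ten days. Stained 30 min with crystal violet, washed, imaged; normalized well intensity from three independent experiments.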

A 172 [9] = test: Antimigratory activity against human A172 cells assessed as reduction in cell migration towards wound area measured after 24 hrs by Giemsa staining based microscopic analysis; format: functional
Summary of the method: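 A172 cells plated at 50,000 cells/well, incubated overnight at 37 °C, 5% CO2, then held 24 h in serum-free DMEM. A scratch was made, compounds were added, and cells grew 24 h until DMSO-control wells closed. Cells were Giemsa-stained and imaged at 10X.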

[10] = target: 72 kDa type IV collagenase (Homo sapiens) (UniProt P08253); test: Inhibition of MMP2 activity in human U87MG cells at 0.25 uM […] by gelatin zymographic method; format: cell-based
Chain of 72 kDa type IV collagenase (Homo sapiens) (P08253 110-660 limits assumed): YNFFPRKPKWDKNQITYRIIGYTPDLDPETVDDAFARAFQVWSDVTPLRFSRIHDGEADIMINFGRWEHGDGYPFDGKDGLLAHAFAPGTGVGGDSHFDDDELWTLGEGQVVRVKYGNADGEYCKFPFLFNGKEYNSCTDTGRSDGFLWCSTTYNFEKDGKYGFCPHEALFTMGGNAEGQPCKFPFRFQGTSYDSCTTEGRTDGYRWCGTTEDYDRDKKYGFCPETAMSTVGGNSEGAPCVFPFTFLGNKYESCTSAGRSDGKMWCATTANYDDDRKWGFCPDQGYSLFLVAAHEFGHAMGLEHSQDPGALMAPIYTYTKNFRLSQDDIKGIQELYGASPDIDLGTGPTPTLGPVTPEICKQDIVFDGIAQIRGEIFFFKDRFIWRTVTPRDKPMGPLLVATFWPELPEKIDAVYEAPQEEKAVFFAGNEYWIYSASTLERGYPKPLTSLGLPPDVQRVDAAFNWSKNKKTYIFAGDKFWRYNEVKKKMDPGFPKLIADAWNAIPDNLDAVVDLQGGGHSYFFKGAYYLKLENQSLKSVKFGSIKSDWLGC

A 172 [11] = test: Antimigratory activity against human A172 cells at 30 uM measured after 4 hrs by Giemsa staining based transwell migration assay; format: functional, cell-based
Summary of the method: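 A172 cells (1 x 10^5) were treated with compound and seeded into inserts with 8.0 μm PET membrane in serum-free medium. DMEM with 10% FBS was in the lower well; wells without FBS served as control. After 4 h, migrated cells were Giemsa-stained and imaged at 10X, 5 fields per well.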

[12] = target: T1, Protein disulfide-isomerase; test: Inhibition of recombinant human N-terminal His-tagged PDI expressed in Escherichia coli BL21 (DE3) pLysS at 100 uM measured after 1 hr by ANS dye based fluorescence spectra analysis
Summary of the method: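 ANS spectral scan: PDI incubated with 100 μM compounds or matching DMSO in TBS for 1 h at 37 °C. ANS then added and incubated 20 min at 25 °C in the dark. Fluorescence spectrum recorded with excitation 370 nm, emission 400–700 nm.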
Target sequence in this assay (P07237 18-508 limits assumed): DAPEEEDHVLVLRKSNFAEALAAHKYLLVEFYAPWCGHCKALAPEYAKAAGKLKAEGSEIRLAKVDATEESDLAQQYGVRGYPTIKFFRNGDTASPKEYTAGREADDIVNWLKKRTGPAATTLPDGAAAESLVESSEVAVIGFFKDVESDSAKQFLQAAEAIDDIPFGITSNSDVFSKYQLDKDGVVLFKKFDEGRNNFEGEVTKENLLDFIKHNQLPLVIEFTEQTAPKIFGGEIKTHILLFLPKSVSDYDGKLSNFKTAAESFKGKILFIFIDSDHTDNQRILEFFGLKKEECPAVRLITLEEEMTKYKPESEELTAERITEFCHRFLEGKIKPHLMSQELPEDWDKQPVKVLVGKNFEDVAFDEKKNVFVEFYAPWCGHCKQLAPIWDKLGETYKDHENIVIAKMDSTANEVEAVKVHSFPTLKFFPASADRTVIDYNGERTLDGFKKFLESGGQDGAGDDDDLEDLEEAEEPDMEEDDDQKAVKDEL

U-87 MG [13] = test: Induction of endoplasmic reticulum stress in human U87MG cells assessed as increase in GRP78 expression at 1 uM measured after 24 hrs by Western blot analysis; format: functional, cell-based; details: U-87MG ATCC
Summary of the method: (§2)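 ER-stress immunoblot: 0.5 x 10^6 U87MG cells/well treated for 24 h with 20 µM analogues, 1 µM PACMA31 or DMSO; tunicamycin 10 µg/mL for 2 or 24 h as positive control. Lysis in Tris/NaCl/Triton/SDS buffer with sonication; 30 µg protein on 10% gels, transferred to PVDF, GRP78 probed, fluorescence imaging.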

[14] = target: T1, Protein disulfide-isomerase; test: Inhibition of recombinant human N-terminal His-tagged PDI expressed in Escherichia coli BL21 (DE3) pLysS assessed as reduction in enzyme-mediated bovine insulin aggregation at 40 uM measured after 1 hr in presence of 5 mM NAC
Summary of the method: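 Compounds pretreated with NAC for 30 min at 37 °C, then added to the insulin reductase assay at final 40 μM compound with 0, 1, 2 or 5 mM NAC. The assay uses 0.4 μM PDI preincubated 1 h at 37 °C, then DTT and bovine insulin, read at 620 nm, with % activity at 80 min.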
Target sequence in this assay (P07237 18-508 limits assumed): as above

A 172 [15] = test: Induction of endoplasmic reticulum stress in human A172 cells assessed as increase in GRP78 expression at 1 uM measured after 24 hrs by Western blot analysis; format: functional, cell-based
[16] = target: Eukaryotic translation initiation factor 2 subunit 1 (Homo sapiens) (UniProt P05198); test: Induction of EIF2alpha phosphorylation in human U87MG cells at 1 uM measured after 2 hrs by Western blot analysis; format: cell-based
Summary of the method: (§3)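 eIF2α phosphorylation in U87MG cells after 2 h with 1 µM PACMA31 or 20 µM analogues; tunicamycin 10 µg/mL as comparator. Lysates (Tris/NaCl/Triton/SDS, sonicated) quantified by BCA; 30 µg protein separated on 10% gels, blotted to PVDF, probed for phospho-eIF2α, detected by fluorescence.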

U-87 MG [17] = test: Down regulation of cleaved MMP2 expression in human U87MG cells at 0.25 uM measured after 24 hrs by Western blot analysis; format: functional, cell-based; details: U-87MG ATCC
U-87 MG [18] = test: Down regulation of MMP9 expression in human U87MG cells at 0.25 uM measured after 24 hrs by Western blot analysis; format: functional, cell-based; details: U-87MG ATCC
D54 cell line = test: Inhibition of colony formation in 1 to 6 Gy-irradiated human D54 cells at 0.05 uM measured after 10 to 12 days by crystal violet staining based assay; format: functional, cell-based
Summary of the method: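 D54 cells irradiated at 0, 1, 2, 4 or 6 Gy and plated immediately at 200–1000 cells/well according to dose. Treated with DMSO, 0.05 μM PACMA31 or 1 μM compounds, grown 10–12 days, then colonies stained with 0.1% crystal violet.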

[19] = target: T1, Protein disulfide-isomerase; test: Binding affinity to recombinant human N-terminal His-tagged PDI expressed in Escherichia coli BL21 (DE3) pLysS assessed as change in melting temperature at 100 uM by ROX dye based thermal shift assay
Summary of the method: (§4)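 Purified wild-type, C53S/C397S or H256A PDI at 0.5 mg/mL in 50 mM Tris, pH 7.0, with or without 100 μM compound, was mixed with ROX dye in a 20 µL well. DMSO (5% in buffer) was the control. Samples were heated 25–99 °C at 1 °C/min, and the Boltzmann melting temperature shift versus DMSO was reported. Mean ± SD of three experiments.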
Target sequence in this assay (P07237 18-508 limits assumed): as above

[20] = test system: Protein disulfide-isomerase (Homo sapiens), P07237 [H256A]; test: Binding affinity to recombinant human N-terminal His-tagged PDI H256A mutant expressed in Escherichia coli BL21 (DE3) pLysS assessed as change in melting temperature at 100 uM by ROX dye based thermal shift assay; summary of the method: as §4
Chain of Protein disulfide-isomerase (Homo sapiens), P07237 [H256A] (P07237 whole entry H256A): as the sequence (P07237 whole entry) above, with H256A counted along it

[21] = Solubility of the compound in DMSO; format: physicochemical
[22] = target: Eukaryotic translation initiation factor 2 subunit 1 (Homo sapiens) (UniProt P05198); test: Induction of EIF2alpha phosphorylation in human U87MG cells at 20 uM measured after 2 hrs by Western blot analysis; format: cell-based; summary of the method: as §3
U-87 MG [23] = test: Effect on MMP2 expression in human U87MG cells at 10 uM measured after 24 hrs by Western blot analysis; format: functional, cell-based; details: U-87MG ATCC
U-87 MG [24] = test: Effect on PDI expression in human U87MG cells at 20 uM measured after 24 hrs by Western blot analysis; format: functional, cell-based; details: U-87MG ATCC
U-87 MG [25] = test: Induction of endoplasmic reticulum stress in human U87MG cells assessed as increase in GRP78 expression at 20 uM measured after 24 hrs by Western blot analysis; format: functional, cell-based; details: U-87MG ATCC; summary of the method: as §2
A 172 [26] = test: Induction of endoplasmic reticulum stress in human A172 cells assessed as increase in GRP78 expression at 20 uM measured after 24 hrs by Western blot analysis; format: functional, cell-based
[27] = target: Eukaryotic translation initiation factor 2 subunit 1 (Homo sapiens) (UniProt P05198); test: Induction of EIF2alpha phosphorylation in human A172 cells at 20 uM measured after 2 hrs by Western blot analysis; format: cell-based
[28] = target: Focal adhesion kinase 1 (Homo sapiens) (UniProt Q05397); test: Effect on FAK phosphorylation in human U87MG cells at 10 uM measured after 24 hrs by Western blot analysis; format: cell-based
Chain of Focal adhesion kinase 1 (Homo sapiens) (Q05397 2-1052 limits assumed): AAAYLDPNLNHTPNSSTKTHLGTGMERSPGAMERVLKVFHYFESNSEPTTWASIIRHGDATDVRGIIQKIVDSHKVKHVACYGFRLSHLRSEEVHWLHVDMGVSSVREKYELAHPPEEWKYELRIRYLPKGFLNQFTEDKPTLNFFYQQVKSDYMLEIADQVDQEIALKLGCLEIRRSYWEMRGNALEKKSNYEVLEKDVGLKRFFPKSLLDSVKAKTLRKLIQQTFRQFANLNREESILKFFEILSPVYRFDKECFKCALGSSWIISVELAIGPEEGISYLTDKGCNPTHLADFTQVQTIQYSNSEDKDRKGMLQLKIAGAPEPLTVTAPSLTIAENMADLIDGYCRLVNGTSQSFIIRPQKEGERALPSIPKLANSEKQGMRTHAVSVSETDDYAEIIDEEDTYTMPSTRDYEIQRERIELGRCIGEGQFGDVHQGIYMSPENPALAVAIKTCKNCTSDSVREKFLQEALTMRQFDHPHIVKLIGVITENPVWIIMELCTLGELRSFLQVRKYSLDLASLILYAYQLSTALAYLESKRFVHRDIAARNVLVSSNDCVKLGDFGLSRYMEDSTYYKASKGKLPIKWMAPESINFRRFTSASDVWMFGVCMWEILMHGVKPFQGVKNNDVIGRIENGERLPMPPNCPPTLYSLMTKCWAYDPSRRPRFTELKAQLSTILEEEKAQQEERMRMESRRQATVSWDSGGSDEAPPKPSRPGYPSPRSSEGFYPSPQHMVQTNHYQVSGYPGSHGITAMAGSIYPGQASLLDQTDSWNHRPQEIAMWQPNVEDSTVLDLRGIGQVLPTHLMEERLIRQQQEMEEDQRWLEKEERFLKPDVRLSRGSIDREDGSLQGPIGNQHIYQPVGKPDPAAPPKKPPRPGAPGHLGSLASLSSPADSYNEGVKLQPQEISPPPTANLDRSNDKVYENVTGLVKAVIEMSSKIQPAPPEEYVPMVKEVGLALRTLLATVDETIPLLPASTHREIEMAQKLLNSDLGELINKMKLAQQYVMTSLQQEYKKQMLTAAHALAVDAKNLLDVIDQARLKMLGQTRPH

A 172 [29] = test: Effect on PDI expression in human A172 cells at 20 uM measured after 24 hrs by Western blot analysis; format: functional, cell-based
[30] = test system: Protein disulfide-isomerase (Homo sapiens), P07237 [H256A]; test: Inhibition of recombinant human N-terminal His-tagged PDI H256A mutant expressed in Escherichia coli BL21 (DE3) pLysS at 10 uM assessed as reduction in enzyme-mediated bovine insulin aggregation
Summary of the method: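 Insulin reductase assay against H256A PDI: 0.4 μM enzyme preincubated with compounds at 10 μM for 1 h at 37 °C in 100 mM sodium phosphate, 2 mM EDTA, 8 μM DTT, pH 7.0. Then 500 μM DTT and 130 μM bovine insulin added; aggregation read at 620 nm at room temperature. Activity % from OD change at 0 and 80 min, relative to PDI and DTT-only controls; three experiments.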

U-87 MG [31] = test: Cytotoxicity against human U87MG cells assessed as inhibition of cell proliferation at <IC50 treated for 24 hrs and measured after 10 days by colony formation assay relative to control
HFF-1 = test: Cytotoxicity against HFF1 cells assessed as inhibition of cell growth measured after 72 hrs by MTT assay; format: cell-based; details: Homo sapiens, HFF-1, 72 h
Summary of the method: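 Cells grown as monolayers at 37 °C, 5% CO2, seeded and left overnight, then exposed to drug or vehicle for 72 h. MTT (20 μL of 3 mg/mL) added for 4 h, supernatant removed, formazan dissolved in DMSO, absorbance read at 570 nm. IC50 from nonlinear regression of log concentration–response curves; at least three independent experiments.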

[32] = Therapeutic ratio of IC50 for HFF1 cells to IC50 for human NU04 cells
Summary of the method: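 Ratio of two growth-inhibition IC50s, HFF-1 normal human fibroblasts over NU04 glioma cells. Cells were grown as monolayers at 37 °C in 5% CO2, with NU04 seeded at 4000 cells/well. After overnight attachment, cells were exposed to compound or vehicle for 72 h. MTT (3 mg/mL) was added for 4 h, and formazan dissolved in DMSO was read at 570 nm. IC50s came from nonlinear regression of log concentration-response curves, with at least three independent experiments.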

[33] = Homo sapiens, 72 h, read-out: IC50
[34] = Homo sapiens, A 172, 72 h, read-out: IC50
[35] = Homo sapiens, U-87 MG, 72 h, read-out: IC50

`CN(C)S(=O)(=O)c1ccc(C(=O)/C=C/c2cccc(C#N)c2)cc1` showed a CI (U-87 MG [1]) of less than 1 and an IC50 [2] of 6.23 µM.

With `N#Cc1cccc(/C=C/C(=O)c2ccc(O)c(F)c2)c1` the IC50 [3, 33] was 9.8 µM, the “inhibition (INH)” value (U-87 MG [4]) was greater than 50% and the IC50 (A 172 [5]; [34]) was 21.9 µM. It also gave an IC50 (U-87 MG [6]; [35]) of 29.1 µM and an IC50 [2] of 1.14 µM.

For `C#CC(=O)N(c1ccc(OC)cc1OC)C(C(=O)NCC(=O)OCC)c1cccs1` (stereo unspecified), the Activity [7] was “inactive”, the inhibition (U-87 MG [8]) was “Dose-dependent effect” and the Activity (A 172 [9]) was “Dose-dependent effect”. The inhibition [10] was “Active”, the Activity (A 172 [11]) was “Active” and the inhibition [12] was “inactive”. The Activity (U-87 MG [13]) was “Active”, the inhibition [14] was “inactive” and the Activity (A 172 [15]) was “Active”. For the same molecule, the Activity [16] was “inactive”, the IC50 [2] was 10.8 µM and the Activity (U-87 MG [17]) was “Active”. For the same molecule, the Activity (U-87 MG [18]) was “Active”, the inhibition (D54 cell line) was “inactive” and the ΔTm [19] was 0.03 °C.

For `C[C@]12CC[C@@H]3c4ccc(O)cc4CC[C@H]3[C@@H]1CC[C@@H]2O`, the Activity [20] was “inactive”.

For `N#Cc1cccc(/C=C/C(=O)c2ccc(S(=O)(=O)NC3CC3)cc2)c1`, the IC50 [3] was “Nd(Insoluble)”, the IC50 (A 172 [5]; a 172) was “Nd(Insoluble)” and the solubility [21] was “Insoluble”. The IC50 (U-87 MG [6]; u-87mg atcc) was “Nd(Insoluble)” and the IC50 [2] was 1.05 µM.

With `O=C(/C=C/c1ccc(-c2ccncc2)cc1)c1cccc(O)c1` the IC50 [3, 33] was 3.8 µM, the IC50 (A 172 [5]; [34]) was 11.3 µM and the Activity [22] was “Active”. The Activity (U-87 MG [23]) was “inactive”, the Activity (U-87 MG [24]) was “inactive” and the inhibition (U-87 MG [8]) was “Dose-dependent effect”. The Activity (U-87 MG [25]) was “Active”, the Activity (A 172 [26]) was “Active” and the IC50 (U-87 MG [6]; [35]) was 24.9 µM. For the same molecule, the Activity [27] was “Active”, the Activity [28] was “inactive” and the Activity (A 172 [29]) was “inactive”. For the same molecule, the inhibition [30] was “inactive”, the IC50 [2] was 0.21 µM and the “inhibition (INH)” value (U-87 MG [31]) was greater than 50%. The IC50 (HFF-1) was 31.8 µM, the ΔTm [19] was 0.34 °C and the “Ratio IC50” value [32] was 8.39.
